Most compounds without a hit are left out; they make up all but 2.3% or so of the library.
OXTR potentiate – human OXTR potentiators, primary screen, fluorescence, CHO-OTR cells, Fluo-8 calcium; Oxytocin receptor (Homo sapiens), P30559; Fluo-8 calcium fluorescence, potentiator mode; 0% = oxytocin EC15, 100% = EC100; activation, % at 3 µM; hit rate 0.061% among 320,000; AID 2445, 2010;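 active = activation above that plate's cutoff, the mean activation of tested compounds plus 3 SD, cut at about 6.6% in these data, passing the limit was not always enough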
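test system = CHO-OTR cells, human receptor | compound = single-point 3.0 µM | schedule = 6 min compound pre-incubation at room temperature, 100 s kinetic read | signal = Fluo-8 no-wash calcium dye fluorescence, excitation 470-495 nm, emission 515-575 nm | repeats = single well per compound, singlicate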
TAAR1 antag – human TAAR1 antagonists, primary screen, Fluo-8 calcium fluorescence, CHO RD-HGA16 cells; antagonist; inhibition, % at 3 µM; hit rate 1.5% among 360,000;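 active = inhibition above a per-plate cutoff, the mean inhibition of test compounds on that plate plus 3 SD, cut at about 49% in these data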
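Assay system: CHO-derived RD-HGA16 cells stably expressing human TAAR1 plus Gα16. Timing: 140 s kinetic read after compound, 140 s after agonist. Technique: kinetic Fluo-8 calcium fluorescence measurement. Measure: % inhibition of agonist calcium response.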
TAAR1 ag – human TAAR1 agonists, primary screen, Fluo-8 calcium fluorescence, CHO RD-HGA16 cells; activation, % at 3 µM; vehicle wells 0%, saturating PEA agonist 100%; hit rate 0.99% among 360,000; Trace amine-associated receptor 1 (Homo sapiens), Q96RJ0;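 active = activation above the mean activation of all test compounds in the run plus 3 SD, cut at about 38% in these data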
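Assay system: CHO-derived RD-HGA16 cells with stable Gα16 and human TAAR1; timing: 17-24 h seeding, 75 min 37 °C dye, 30 min RT; read-out: % activation from peak over basal fluorescence ratio, DMSO-to-PEA scaled; measured by: kinetic Fluo-8 calcium fluorescence; benchmarks: low control DMSO, high control PEA (EC100); doses: 3 µM single concentration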
OXTR agonist – human OXTR agonists, primary screen, fluorescence, CHO-OTR cells, Fluo-8 calcium | Oxytocin receptor (Homo sapiens), P30559 | Fluo-8 calcium fluorescence; normalized: DMSO 0%, oxytocin 100% | activation, % at 3 µM | hit rate 0.32% among 320,000 | AID 2435, 2010;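 active = activation above the mean of all tested compounds plus 3 SD, cutoff set per screening run, cut at about 20% in these data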;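 also: peak over basal fluorescence ratio from a 100 s FLIPR kinetic read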
V1R ag counter – agonists of human V1a receptor, primary screen, counter-screen for OXTR agonist project, fluorescence, CHO-V1R cells | Vasopressin V1a receptor (Homo sapiens), P37288 | Fluo-8 calcium fluorescence, agonist mode; 0% DMSO, 100% 3 nM vasopressin | activation, % at 3 µM | hit rate 0.25% among 320,000;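 active = activation above the mean activation of all tested compounds plus 3 SD, per screening run, cut at about 20% in these data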;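 also: signal is peak over basal fluorescence ratio across a 100 second FLIPR read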
Target sequence (P37288 whole entry, looked up): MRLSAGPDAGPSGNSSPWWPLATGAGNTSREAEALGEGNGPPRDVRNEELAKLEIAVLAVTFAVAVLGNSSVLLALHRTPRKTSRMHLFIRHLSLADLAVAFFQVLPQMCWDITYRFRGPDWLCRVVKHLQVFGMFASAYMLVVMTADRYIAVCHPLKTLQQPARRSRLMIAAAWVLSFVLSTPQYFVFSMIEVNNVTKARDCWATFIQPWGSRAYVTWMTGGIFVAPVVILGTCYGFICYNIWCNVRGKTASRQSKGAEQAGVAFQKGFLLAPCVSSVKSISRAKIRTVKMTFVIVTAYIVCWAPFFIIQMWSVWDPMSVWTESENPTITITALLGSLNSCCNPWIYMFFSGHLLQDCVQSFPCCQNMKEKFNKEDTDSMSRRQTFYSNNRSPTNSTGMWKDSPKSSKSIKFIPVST
TAAR1 nonsel count – nonselective antagonists in TAAR1 counter-screen cells, counter-screen for hTAAR1 antagonist project, cell-based, fluorescence, calcium; hit rate 77% among 2,400; shares compounds with TAAR1 antag; inhibition, % at 3 µM; counterscreen cell line, antagonist mode; in the data active = inhibition above about 22%;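 also: CHO-Ga16 host cells stimulated with ATP at an EC80 level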
TAAR1 antag conf – human TAAR1 antagonists, retest of hits, confirmation, cell-based, fluorescence; inhibition, % at 3 µM; hit rate 40% among 2,400; TAAR1-expressing cells, fluorescence antagonist read-out; shares compounds with TAAR1 antag; in the data active = inhibition above about 49%;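 also: CHO-Ga16 host cells challenged with agonist PEA near its EC80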
Ga16 ag counter – calcium activation in Ga16-expressing cells, counter-screen for TAAR1 antagonist project, cell-based, fluorescence. agonist counterscreen. hit rate 18% among 2,400. AID 651953, 2012. shares compounds with TAAR1 antag. activation, % at 3 µM; in the data active = activation above about 12%
TAAR1 ag counter – TAAR1 activation by candidate antagonists – cell-based, fluorescence, counter-screen for TAAR1 antagonist project; hit rate 2% among 2,400; hTAAR1 cell line, agonist mode; activation, % at 3 µM; shares compounds with TAAR1 antag; in the data active = activation above about 37%;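 also: CHO cells stably expressing TAAR1 with calcium dye readout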
Hits are given with their value; n = inactive; x = no result given.

SMILES	OXTR potentiate	TAAR1 antag	TAAR1 ag	OXTR agonist	V1R ag counter	TAAR1 nonsel count	TAAR1 antag conf	Ga16 ag counter	TAAR1 ag counter
CCSCCCn1[nH]c2ccccc2c1=O	x	n	n	x	x	x	x	x	x
CC1CCN(C(=O)c2ccc(N(C)S(C)(=O)=O)cc2)CC1	n	107	n	n	n	n	n	n	n
CC(C)COc1ccc(C(=O)N/N=C/c2ccoc2)cc1	n	62	n	n	n	n	n	n	n
CC(C)Nc1nnc(SCC(=O)Nc2ccc3c(c2)C(=O)c2ccccc2C3=O)s1	n	68	n	n	n	47	59	15	n
CC(OC(=O)CSCC(=O)Nc1ccc(Cl)cc1)C(=O)N(C)Cc1ccccc1 (centres undefined)	x	n	n	x	x	x	x	x	x
CC(=O)c1cccc(NC(=O)c2cccc3c(-c4cccnc4)coc23)c1	x	75	n	x	x	31	52	n	n
CCOc1ccc(C(C(=O)NC2CCCC2)N(C(=O)c2snc(C(N)=O)c2N)c2cccc(O)c2)cc1 (centres undefined)	n	99	n	n	n	37	81	n	n
CCOC(=O)C1=C(C)NC(C)=C(C(=O)OCC)C1C(=O)OCC(=O)NC1(C#N)CCCCC1	n	62.7	n	n	n	29.0	54.5	n	n
O=S(=O)(c1ccc(C(F)(F)F)cc1)N1CCCc2nc(-c3ccc(F)cc3)ccc21	x	n	n	x	x	x	x	x	x
COc1ccc([C@H]2C[C@H](O)C[C@@H](CCn3cc(-c4ccccc4)nn3)O2)cc1	x	n	n	x	x	x	x	x	x
Cc1cccc(Nc2nc(Cl)ncc2F)c1C	n	n	n	n	n	x	x	x	x
O=C(Nc1nc(-c2ccc(F)c(F)c2)cs1)c1ccc(OCC2CCCO2)cc1 (centres undefined)	n	54	n	n	n	33	n	n	n
CC1=C(CC[C@@H](C)CO)OC2CC3C4CCC5CC(O)CCC5(C)C4CC(=O)C3(C)C12 (some centres undefined)	n	76	n	n	n	29	52	n	n
COc1cc(C)nc(N(Cc2ccccc2)S(=O)(=O)c2ccccc2)n1	n	n	n	n	n	x	x	x	x
O=C(O)c1ccc(N=Nc2c(O)[nH]c3ccc(Br)cc23)cc1	n	n	n	n	n	x	x	x	x
Cc1cc(C)n(-c2nc(Nc3ccccc3C(F)(F)F)nc(-n3nc(C)cc3C)n2)n1	n	91.8	n	n	n	42.5	70.2	13.2	n
O=C(/C=C/c1ccccc1)Nc1ccc2c(c1)C(=O)NC2=O	n	59	n	n	n	24	n	14	n
COC(=O)[C@]12C[C@H](CC(=O)NCc3cccc4ccccc34)C(=O)N(Cc3ccc4c(c3)OCO4)C1=C[C@H](COCc1ccccc1)O[C@@H]2C	x	n	n	x	x	x	x	x	x
Cc1nc(-c2ccc(F)cc2)c(CC(=O)N2CCN(S(=O)(=O)c3cccc(Cl)c3)CC2)s1	n	51	n	n	n	25	n	n	n
CN(c1ccccc1)c1nc(-n2ccnc2)nc(-n2ccnc2)n1	n	n	n	n	n	x	x	x	x
O=C(CNC(=O)c1ccc(Br)o1)Nc1cccc(-c2cnc3ccccc3n2)c1	n	64	n	n	n	33	52	12	n
O=C(O)CCCC(=O)Nc1ccc(Oc2ncnc3cc(Cl)ccc23)nc1	n	n	n	n	n	x	x	x	x

Compound activity as filed in PubChem.
